Published values from different studies.
Protocols differ between the studies behind these lines.
Target: Dual specificity mitogen-activated protein kinase kinase 5 (MAP2K5, Homo sapiens, UniProt Q13163)
One construct used (Q13163 1-448): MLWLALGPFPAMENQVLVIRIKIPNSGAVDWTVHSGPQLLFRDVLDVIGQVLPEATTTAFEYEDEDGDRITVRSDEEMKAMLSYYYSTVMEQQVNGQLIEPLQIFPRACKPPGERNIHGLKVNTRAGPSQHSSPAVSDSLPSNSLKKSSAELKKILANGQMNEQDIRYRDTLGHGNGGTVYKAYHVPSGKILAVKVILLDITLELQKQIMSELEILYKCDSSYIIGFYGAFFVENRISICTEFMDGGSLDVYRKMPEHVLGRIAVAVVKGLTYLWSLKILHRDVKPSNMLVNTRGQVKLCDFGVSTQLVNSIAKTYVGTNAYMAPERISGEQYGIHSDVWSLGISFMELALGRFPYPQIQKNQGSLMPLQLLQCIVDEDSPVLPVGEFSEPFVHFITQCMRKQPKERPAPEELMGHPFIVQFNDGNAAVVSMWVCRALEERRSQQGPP

`O=C(Nc1c[nH]nc1C(=O)NC1CCNCC1)c1cc(F)cc(F)c1` has a remaining binding of 100% (binding; competition with immobilised ligand; 1 µM).
`CN(CCCC(F)(F)F)c1nccc(-c2cnn3ncccc23)n1` gave a remaining binding of 100% (binding; 1 µM).
With `COc1cnc(Nc2cccc(S(N)(=O)=O)c2)nc1N1CCN(c2ccccc2)C(=O)C1` the remaining binding was 67% (binding; competition with immobilised ligand; 1 µM).
With `C[C@@H](c1ccc(-n2cnc3c(N)ncnc32)cc1)N1CCc2nn(C)c(Cc3ccccc3)c2C1=O` the remaining binding was 40% (binding; competition with immobilised ligand; 0.1 µM).
For `CN(c1nccc(-c2cnn3ncccc23)n1)C1CC1`, the remaining binding was 100% (binding; 1 µM).
The remaining binding of `O=C(c1ccc(Nc2nccc(-c3cc4ccccc4s3)n2)cc1)N1CCC(N2CCCC2)CC1` is reported as 16% (binding; competition with immobilised ligand; 1 µM).
`CC(=O)C1=C(C)N(c2cccc(C(F)(F)F)c2)C(=O)N[C@@H]1c1ccc(C#N)nc1` has a remaining binding of 100% (cell-free assay; competition with immobilised ligand; 1 µM).
`C=CC(=O)N1CCC(C(=O)NCC(=O)N2CCN(c3nc(-c4cnc(N)nc4C(F)F)nc(N4CCOCC4)n3)CC2)CC1` has a remaining binding of 77% (binding; competition with immobilised ligand; 1 µM).
`COc1ccc2c(O[C@@H]3C[C@H]4C(=O)N[C@]5(C(=O)O)CC5/C=C\CCCCC[C@H](NC(=O)OC5CCCC5)C(=O)N4C3)cc(-c3csc(NC(=O)C(C)C)n3)nc2c1C` (stereo partly shown) gave a remaining binding of 71% (cell-free assay; competition with immobilised ligand; 1 µM).
The remaining binding of `COc1ncc2cc3ccccc3nc2c1C#N` is reported as 94% (cell-free assay; competition with immobilised ligand; 5 µM).
For `Cc1cnn2ncc(-c3ccnc(N(C)C)n3)c2c1`, the remaining binding was 78% (binding; 1 µM).
`Nc1ncc2c(n1)-c1c([nH]c3ccc(C#CC4CC4)cc13)CCCC2` has a remaining binding of 21% (binding; competition with immobilised ligand; 1 µM).
`N[C@@H]1CCN(c2nccc(-c3cnn4ncccc34)n2)C1` gave a remaining binding of 97% (binding; 1 µM).
With `O=C1NC(c2ccccn2)Sc2ccccc21` (stereo not shown) the remaining binding was 87% (cell-free assay; competition with immobilised ligand; 1 µM).
`Cc1cnc(Nc2ccc(C(=O)N3CCC(N4CCCC4)CC3)cc2)nc1-c1cc2ccccc2s1` has a remaining binding of 0.4% (binding; competition with immobilised ligand; 1 µM).
`c1cnn2ncc(-c3ccnc(N4CCC45COC5)n3)c2c1` has a remaining binding of 30% (binding; 1 µM).
With `CS(=O)(=O)N1CCCC(NC(=O)[C@H](CCC2CCCCC2)NC(=O)c2ccc(CNc3ncnc4c3nnn4-c3ccccc3)cc2)C1` (stereo partly shown) the remaining binding was 100% (cell-free assay; competition with immobilised ligand; 0.1 µM).
For `O=C(NCCCN1CCOCC1)c1ccc(Nc2nccc(-c3cc4ccccc4s3)n2)cc1`, the remaining binding was 36% (binding; competition with immobilised ligand; 1 µM).
For `O=C(O)c1cc(-c2ccc(C3CCNCC3)cc2)c2ccc(-c3ccc(C(F)(F)F)cc3)cc2c1`, the remaining binding was 96% (cell-free assay; competition with immobilised ligand; 1 µM).
The remaining binding of `CNC(=O)[C@@H]1CC[C@@H](n2c(-c3ccc4cnccc4c3)nc3ccc(C(=O)NCc4cccc(C(N)=O)c4)cc32)C1` is reported as 53% (binding; competition with immobilised ligand; 1 µM).
`C[C@@H]1CN(c2cc(-c3nn(C)c4ccc(OC5(C)CC5)cc34)ncn2)C[C@H](C)O1` has a remaining binding of 93% (cell-free assay; competition with immobilised ligand; 1 µM).
With `C[C@@H]1CCN(c2nccc(-c3cnn4ncccc34)n2)C1` the remaining binding was 71% (binding; 1 µM).
